Screening data from PubChem BioAssay.
HTR2A ag = activates the mouse 5-HT2A serotonin receptor; P35363; CHO-K1 mHTR2A beta-arrestin complementation, luminescence; percent of 30 µM serotonin response; activation, % at 7.6 µM; 360,000 compounds, 0.66% hits; AID 624169;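 active = activation above a run cutoff, the mean activation of all tested compounds plus 3 SD, cut at about 14% in these data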
PREPL inhibitor = inhibits the human prolyl oligopeptidase-like enzyme; Q4J6C6; inhibition, % at 5.96 µM; recombinant PREPL, fluorescence polarization activity-based probe; 320,000 compounds, 0.68% hits; in the data active = inhibition above about 43%
Hep lipid drop = modulators of hepatic lipid droplet formation; 240,000 compounds, 0.4% hits; AML12 mouse hepatocytes, oleate lipid droplets, BODIPY imaging; inhibition, % at 6.5 µM;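 active = lipid droplet intensity inhibited by at least 50%, with more than 500 cells counted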
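Assay system: AML12 hepatocytes (mouse) / Also added: 100 µM oleic acid challenge / Times: overnight treatment with compound plus oleate / Detection: high-content imaging of BODIPY-stained droplets and DAPI nuclei / Evaluation: % inhibition of lipid droplet signal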
MC4R antagonist = antagonists of human melanocortin 4 receptor (MC4R); P32245; MC4R-expressing cells, MTII-stimulated cAMP, LANCE TR-FRET; inhibition, % at 6.5 µM; 360,000 compounds, 0.48% hits; AID 540295;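 active = inhibition above its plate's cutoff, the mean of tested wells on that plate plus 3 SD, cut at about 29% in these data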
Target sequence (P32245 whole entry, looked up): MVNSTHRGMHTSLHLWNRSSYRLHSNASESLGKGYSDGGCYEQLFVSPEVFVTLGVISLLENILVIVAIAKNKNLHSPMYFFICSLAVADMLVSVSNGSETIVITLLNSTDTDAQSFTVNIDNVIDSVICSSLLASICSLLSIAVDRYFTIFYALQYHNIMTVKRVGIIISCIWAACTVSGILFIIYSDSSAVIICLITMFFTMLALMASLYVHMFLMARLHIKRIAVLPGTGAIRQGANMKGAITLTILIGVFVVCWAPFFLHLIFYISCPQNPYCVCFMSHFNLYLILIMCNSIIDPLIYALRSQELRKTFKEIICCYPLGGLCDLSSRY
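Material: U2OS-MC4R stable cell line | Reagent: Melanotan II challenge after compound preincubation | Doses: One concentration, 6.5 µM nominal | Incubation: 30-min compound preincubation, 1-h Melanotan II challenge, 1-h detection, room temperature | Signal: TR-FRET cAMP assay | Replicates: One well per compound, no replicates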
MC4R barr agon = human MC4R agonism via beta-arrestin; activation, % at 8.9 µM; U2OS MC4R beta-arrestin complementation, luminescence; percent of melanotan II response, DMSO zero; 360,000 compounds, 0.98% hits; AID 540308;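 active = activation above a per-plate cutoff, the mean activation of sample wells on that plate plus 3 SD, cut at about 8% in these data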
NTR1 ag = activates human neurotensin receptor 1; NTR1-U2OS beta-arrestin-GFP spot imaging, agonist mode; activation, % at 20 µM; 330,000 compounds, 0.17% hits; AID 493036;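 active = activation at or above 40% of the spot to cytoplasm intensity ratio, with at least 20 cells analyzed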
U2OS cAMP counter = U2OS forskolin cAMP inhibition counter-screen; AID 602193; inhibition, % at 6.5 µM; shares compounds with MC4R antagonist; 1,600 compounds, 26% hits; parental U2OS, LANCE TR-FRET;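 active = mean inhibition over triplicates above the low-control well mean plus 3 SD, set per campaign, cut at about 13% in these data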;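 also: signal is single emission at 671 nm which falls as cellular cAMP rises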
MC4R antag conf = human MC4R cAMP antagonism confirmation; 1,600 compounds, 27% hits; shares compounds with MC4R antagonist; MC4R-expressing cells, MTII-stimulated cAMP, TR-FRET; inhibition, % at 6.5 µM; in the data active = inhibition above about 29%
Of the large screens only hits and unclear results are named; the others gave an inactive call (follow-up assays come after a bar, where shown). Most compounds without a hit are left out; they make up all but 2.7% or so of the library.

Cc1cc(NC(=O)/C(C#N)=C/c2ccc(-c3ccc(SC(F)F)cc3)o2)n(-c2ccccc2)n1	MC4R antagonist 36 | U2OS cAMP counter inactive | MC4R antag conf inactive
COC(=O)c1sc(N)c(C(=O)OC)c1COC(=O)CCNS(=O)(=O)c1ccc(C)cc1	none
COc1ccc(-c2ccc(CN3C(C(C)C)C(=O)N(Cc4cn(Cc5ccco5)nn4)CCS3(=O)=O)cc2)cn1 (configuration not stated)	none (no result: PREPL inhibitor, Hep lipid drop, NTR1 ag)
COC(=O)CSc1nnc(-c2ccc(OC)c(OC)c2)o1	none
CCOC(=O)N1CCc2c(sc3c2c(=O)n(-c2ccc(CC)cc2)c(=O)n3CC(=O)NCC2CCCO2)C1 (configuration not stated)	none
CSc1ccccc1-c1n[nH]c(=S)o1	MC4R antagonist 89.8 (no result: PREPL inhibitor) | U2OS cAMP counter 49.7 | MC4R antag conf 94.0
COc1ccc(C(=O)N(CC(=O)Nc2sc(C)c(C)c2C(N)=O)C2CCCC2)cc1	none
Cc1ccc(CN(C)C(=O)COC(=O)CSc2ccc(C(N)=O)cc2[N+](=O)[O-])cc1	MC4R antagonist 38 (no result: Hep lipid drop) | U2OS cAMP counter 14 | MC4R antag conf 35
COc1ccc(NS(=O)(=O)c2ccc3c(c2)N(C(C)=O)CCO3)cc1	none
CC(C)(C)OC(=O)NCCCCCNC(=O)c1nc[nH]c1C(=O)NCC(=O)OCc1ccccc1	MC4R antagonist 46 (no result: Hep lipid drop) | U2OS cAMP counter inactive | MC4R antag conf inactive
CC(C)(C)c1csc(NC(=O)c2ccc(Cl)s2)n1	none
CCOc1ccc(NC(=O)CNC(=O)c2nn(-c3ccc(OC)c(OC)c3)c(=O)c3ccccc23)cc1	MC4R antagonist 38 | U2OS cAMP counter inactive | MC4R antag conf inactive
CCn1c(SCC(=O)Nc2ccc(OC)cc2)nc2nc3c(cc2c1=O)COC(C)(C)C3	none
COc1ccc(N(CC(=O)N2CCN(c3ccc(Cl)cc3)CC2)S(=O)(=O)c2c(C)n[nH]c2C)cc1	none
CCCc1nnc(NC(=O)c2cccc(OC)c2)s1	none (no result: Hep lipid drop)
COc1ccc(CC(=O)Nc2cc3oc4ccccc4c3cc2OC)cc1	MC4R antagonist 29.4 | U2OS cAMP counter inactive | MC4R antag conf inactive
O=C(O)CCn1c(-c2ccccn2)nc2ccccc21	MC4R antagonist 29.4 | U2OS cAMP counter inactive | MC4R antag conf inactive
c1ccc(-c2c(-c3ccccc3)n(Cc3ccco3)c3ncnc(NCCCn4ccnc4)c23)cc1	none
O=C(NC1CCCCC1)C(c1ccc(C(F)(F)F)cc1)n1c(=O)c(-c2cc3ccccc3[nH]2)nc2ccccc21 (configuration not stated)	none (no result: PREPL inhibitor, Hep lipid drop, MC4R antagonist, MC4R barr agon, NTR1 ag)
COc1cc2c(cc1C1NC(=S)NC(C)=C1C(=O)N(C)C)CCCC2 (configuration not stated)	none
O=C(CNC(=O)C(c1ccccc1)c1ccccc1)OCc1ccccc1	MC4R antagonist 30 | U2OS cAMP counter inactive | MC4R antag conf inactive
Cc1nnc2n(-c3ccccc3)c(=O)c3c4c(sc3n12)CCCC4	MC4R antagonist 29 | U2OS cAMP counter inactive | MC4R antag conf inactive
CC/C(C)=N\NC(=O)CNC(=O)c1ccc(Cl)cc1Cl	MC4R antagonist 31 | U2OS cAMP counter inactive | MC4R antag conf inactive
CC(C)CC(COCc1cccc(Cl)c1)N1CCN(C(=O)c2ccc(C(F)(F)F)cc2)CCC1=O (configuration not stated)	none
Cc1cccc(-n2c(-c3ccoc3C)n[nH]c2=S)c1	MC4R antagonist 30.0 | U2OS cAMP counter inactive | MC4R antag conf inactive
Cc1ccc(N2CCN(CC(O)COc3ccc([N+](=O)[O-])cc3)CC2)cc1 (configuration not stated)	none
COC(=O)CSc1nnc(-c2ccc(S(=O)(=O)NCc3ccccc3Cl)cc2)o1	MC4R antagonist 36.1 | U2OS cAMP counter inactive | MC4R antag conf 40.3
CCOC(=O)c1ccc(NC(=O)NCc2ccccc2OC)cc1	MC4R antagonist 30 | U2OS cAMP counter inactive | MC4R antag conf inactive
Cc1cc(-c2c(C(=O)N3CCOCC3)c(C)nn2-c2ccccc2)no1	none
CCOC(=O)CSc1nnc(-c2ccc(S(=O)(=O)NCc3cccs3)cc2)o1	MC4R antagonist 38.5 (no result: Hep lipid drop) | U2OS cAMP counter 15.4 | MC4R antag conf 41.5
O=C(Cn1ncc(Cl)c(Cl)c1=O)NCC1CCCCC1	MC4R antagonist 57.9 (no result: NTR1 ag) | U2OS cAMP counter 32.9 | MC4R antag conf 56.2
COC(=O)C1CCN(C(=O)c2cc3c(=O)n4cccc(C)c4nc3n2Cc2ccccc2)CC1	MC4R antagonist 30 | U2OS cAMP counter inactive | MC4R antag conf inactive
Clc1cccc(Oc2ncccn2)c1	MC4R antagonist 31.4 | U2OS cAMP counter inactive | MC4R antag conf inactive
CC(=O)c1c(O)c(C)c(O)c2c1OC1=CC(=O)/C(=C(/C)N)C(=O)C12C (configuration not stated)	MC4R antagonist 36 (no result: PREPL inhibitor, Hep lipid drop, NTR1 ag) | U2OS cAMP counter inactive | MC4R antag conf inactive
Cc1cnc(C(=O)OCC(=O)NC(C)c2ccccc2)cn1 (configuration not stated)	none (no result: Hep lipid drop)
CCOC(=O)CSc1nnc(-c2cccs2)n1-c1ccccc1	none
Cn1c(/C(C#N)=C(\O)CN2CCN(Cc3ccccc3)CC2)nc2ccccc21	none (no result: Hep lipid drop)
O=C(C(=S)N1CCOCC1)c1c[nH]c2ccccc12	MC4R antagonist 30.1 | U2OS cAMP counter inactive | MC4R antag conf inactive
CSc1nc(C)cc(Oc2ccc(OCC(N)=O)nn2)n1	none
NC(=O)COC(=O)[C@H](Cc1c[nH]c2ccccc12)NC(=O)c1ccc(F)cc1	MC4R antagonist 32 | U2OS cAMP counter 14 | MC4R antag conf inactive
NS(=O)(=O)c1cccc(NC(=O)c2cccnc2Oc2ccccc2)c1	none
COC(=O)CSc1nnc(-c2ccc(S(=O)(=O)N3CCCC3)cc2)o1	MC4R antagonist 34.0 | U2OS cAMP counter 14.3 | MC4R antag conf inactive
O=C1CSc2ccc(S(=O)(=O)N3CCN(c4ccccc4F)CC3)cc2N1	none
C=CCn1c(C)cc(C(=O)COc2ccc(N(C)S(=O)(=O)c3ccc(NC(C)=O)cc3)cc2)c1C	MC4R antagonist 40.3 (no result: Hep lipid drop) | U2OS cAMP counter inactive | MC4R antag conf inactive
